Sampled rows, rich in hits. Any-hit rate of the full collection: about 2%.
PKA-R1A activ – PKA-R1A complex activation; P00514+P68181; PKA-R1A dissociation, Cy5-IP20 fluorescence polarization; scaled: DMSO 0%, 113 µM cGMP 100%; activation, % at 11.4 µM; 0.083% of 340,000 active; AID 504707;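 active means percent activation above the mean of all tested compounds plus 3 SD, cut at about 19% in these data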;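 further: higher means more PKAc released from R1A so a rise in polarization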
CAL PDZ FP-1 – inhibitors of human CAL PDZ peptide binding. Q9HD26. purified CAL PDZ, TMR-peptide fluorescence polarization, 1 h. inhibition, % at 20 µM. 0.02% of 330,000 active. AID 504414;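 active means highest replicate inhibition of at least 40%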;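 further: plate controls were DMSO neutral control wells for no effect and unlabeled competitor peptide control wells for full effect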
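Material: tagged CAL PDZ domain; buffer or medium: 25 mM sodium phosphate pH 7.4, 150 mM NaCl, TCEP, IgG, Thesit; compound dosing: single point, 20 µM; schedule: 1 h incubation at room temperature before polarization reading; measured by: FP readout, S and P plane fluorescence; read-out basis: percent inhibition from loss of millipolarization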
NTR1 ag – agonists of human neurotensin receptor NTR1. 0.17% of 330,000 active. NTR1-U2OS beta-arrestin-GFP spot imaging, agonist mode. P30989. activation, % at 20 µM;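 active means activation at or above 40% of the spot to cytoplasm intensity ratio, with at least 20 cells analyzed; inconclusive means wells under 20 cells, flagged as cytotoxic or low count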;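 further: 0% = DMSO without peptide and 100% = 100 nM NTR1 peptide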
Target sequence (P30989 whole entry, looked up): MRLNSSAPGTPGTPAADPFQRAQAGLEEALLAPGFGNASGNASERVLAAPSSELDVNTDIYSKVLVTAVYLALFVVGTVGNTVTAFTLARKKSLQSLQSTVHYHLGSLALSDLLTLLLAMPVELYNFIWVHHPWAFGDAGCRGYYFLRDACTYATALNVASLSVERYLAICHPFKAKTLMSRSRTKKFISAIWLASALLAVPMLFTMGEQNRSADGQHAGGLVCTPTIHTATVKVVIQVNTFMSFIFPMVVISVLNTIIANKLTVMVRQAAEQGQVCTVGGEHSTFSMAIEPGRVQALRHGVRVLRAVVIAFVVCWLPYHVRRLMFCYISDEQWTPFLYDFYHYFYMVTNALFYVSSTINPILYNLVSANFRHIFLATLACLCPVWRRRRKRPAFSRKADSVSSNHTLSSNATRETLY
PKA-R2B act – activates the human PKA-R2B holoenzyme complex; P22694+P31323; PKA-R2B holoenzyme dissociation, Cy5-IP20 fluorescence polarization; R2B truncated from residue 108, S112A mutant; 0% DMSO only, 100% 113 µM cGMP; activation, % at 11.4 µM; 0.079% of 340,000 active; AID 504700;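 active means activation above a cutoff set at the mean over all compounds plus 3 SD, cut at about 18% in these data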;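 further: higher means more holoenzyme dissociation and a rise in polarization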
dFosB act-1 – enhances mouse delta FosB homodimer DNA binding; purified delta FosB, TAMRA-CDK5 oligo fluorescence polarization; percent of positive-control signal above neutral wells; activation, % at 25 µM; 0.99% of 340,000 active; AID 493131;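 active means mean activation above about 17%, with every replicate also reaching it, limit read from the data, passing the limit was not always enough; inconclusive means only one of the two conditions met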
CAL PDZ FP-2 – blocks peptide binding to the human CAL PDZ domain | Q9HD26 | purified CAL PDZ, TMR-peptide fluorescence polarization, 1 h | inhibition, % at 24.9 µM | 0.92% of 300,000 active;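 active means mean inhibition of at least 30% with at least half of replicates also reaching 30%; inconclusive means no clear call, values can overlap the other calls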;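 further: 0% = DMSO neutral control and 100% = excess unlabeled competitor peptide PRC23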
dFosB act-2 – activators of mouse delta FosB homodimer DNA binding; shares compounds with dFosB act-1; purified delta FosB, TAMRA-CDK5 oligo fluorescence polarization; normalised: neutral wells 0, positive control 100; activation, % at 24.9 µM; 2,400 tested, under 10 active; AID 588690;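 active means highest replicate activation at or above 34% and every replicate reaching that threshold; inconclusive means meets only one of the two criteria; inactive means meets neither criterion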;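 further: higher polarization means more probe DNA bound by delta FosB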
* hit, by the source's call; ? = inconclusive; · = no result given.

SMILES	PKA-R1A activ	CAL PDZ FP-1	NTR1 ag	PKA-R2B act	dFosB act-1	CAL PDZ FP-2	dFosB act-2
N#CNC(N)=Nc1cccc(Cl)c1	-7	-3	0	-5	22*	-1	-7
Cc1cc(NC(=O)Cn2c(=O)n(Cc3ccccc3)c(=O)c3ccccc32)no1	-6	2	-3	-9	52*	3	-8
O=C(Nc1ccccn1)C1CCN(C(=O)c2ccc(Cl)cc2)CC1	8	·	·	1	·	·	·
CC1=C(C(=O)N2CCOCC2)CC(CC(=O)NCc2ccco2)C(=O)N1Cc1ccc(C(C)(C)C)cc1 (centres undefined)	0	·	·	2	·	·	·
O=C(Nc1ccc(Cl)cc1)c1ccc(OC2CSC2)cc1	1	0	1	3	21*	·	6
Cc1cccc(NC(=O)c2cc3c(=O)n4ccccc4nc3s2)c1	-5	-2	4	3	16*	-3	4
Cc1cc(C)cc(OCC(=O)Nc2ccc(-n3cnnn3)cc2)c1	-3	-2	-1	-2	34*	·	6
CCOc1ccc(Oc2ccc(NC(=O)[C@@H](NC(N)=O)[C@@H](C)CC)cc2)cc1	-12	0	0	-6	31*	-3	1
Oc1ccc(C[C@H]2CNC(=S)N2CC2CCCN2C[C@H](Cc2ccc(O)cc2)N2C[C@H](Cc3ccc(O)cc3)N(CC3CCCCC3)C2=S)cc1 (some centres undefined)	-7	1	·	-6	8	-2	·
O=C(Cc1csc(Nc2nc(=S)[nH]c3ccccc23)n1)NCc1ccccc1Cl	-2	-1	17	7	49*	·	7
Nc1nc(N)c2nc(-c3ccccc3)c(N)nc2n1	1	-1	2	12	19*	2	0
Cc1ccc(S(=O)(=O)c2nc(Nc3ccccc3N3CCOCC3)sc2Cl)cc1	6	0	2	9	22*	0	3
CCCNC(=O)c1ccc(N2CCC3(CC2)CC(c2ccccc2)=NO3)c(NC(=O)Cc2ccc(F)cc2)c1	-8	-2	1	-2	-5	0	·
CCOC(=O)C1=CNS(=O)(=O)NC1c1ccc(Br)cc1F (centres undefined)	-9	1	1	-4	5	0	·
Cc1ccc(-c2cc(C(=O)Nc3ccc4c(c3)OCCO4)c3ccccc3n2)cc1	6	0	0	-4	0	-2	·
COc1cccc(NC(=O)CN(C)CC(=O)Nc2cccc(C(F)(F)F)c2)c1	-6	-1	2	-15	-15	-18	·
NC(=O)COC(=O)c1oc2ccccc2c1CSc1ccc(Cl)cc1	2	-2	8	-7	18*	-3	5
CCc1ccc(NC(=O)Cn2nnc(C(=O)NCc3cccs3)c2N)cc1	-5	-2	1	-13	9	0	·
N#Cc1ccccc1/C=N/Nc1nc(-c2ccccc2)c2cc(Cl)ccc2n1	2	-2	2	-14	19*	-1	1
O=C(NNC(=O)c1ccc(S(=O)(=O)N2CCCC2)cc1)c1ccc(Br)cc1	-7	-1	2	7	-6	-1	·
N#Cc1c(NC(=O)COC(=O)c2ccc(O)cc2O)sc2c1CCC2	-18	0	-2	6	39*	-9	4
COc1ccc(N2CCN(CCCNC(=O)C3CCC(CNc4nc(=S)[nH]c5ccccc45)CC3)CC2)cc1 (centres undefined)	-13	-1	1	-1	-1	-2	·
Cc1ccc(-c2nn(C)c(=O)c3ccccc23)cc1CNS(C)(=O)=O	0	-2	0	-11	-1	-3	·
CC(C)c1ccc(C2OCCCO2)cc1	1	0	·	1	-4	·	·
COc1cccc(NC(=O)Cn2c3ccccc3c3nc4n(c(=O)c32)CCCS4)c1	0	-2	1	-10	7	-3	·
SMILES	PKA-R1A activ	CAL PDZ FP-1	NTR1 ag	PKA-R2B act	dFosB act-1	CAL PDZ FP-2	dFosB act-2
O=S(=O)(Nc1cccc(S(=O)(=O)N2CCCC2)c1)c1cccs1	3	0	4	-1	-2	-2	·
Cc1ccc(S(=O)(=O)NCCC(=O)OCc2ccc([N+](=O)[O-])cc2)cc1C	-13	-2	1	-13	-11	-2	·
CCOc1ccc(N/C=C/C(=O)c2ccc(OC)c(OC)c2)cc1	1	0	0	-7	2	2	·
CCCCN(CCCNC(=O)Cn1nc(CC)n2c(cc3sc(C)cc32)c1=O)Cc1ccccc1	4	-3	4	10	35*	1	1
Cc1ccc(CNC(=O)Cn2c(=O)n(-c3ccccc3)c(=O)c3sccc32)cc1	2	1	-1	-2	21*	1	-9
NC(=O)c1nn(-c2ccccc2)nc1NC(=O)CN1CCCC1	-9	-1	-2	-12	-9	0	·
COc1cc(CCN2C(=O)c3cccc4cccc(c34)C2=O)c(S(=O)(=O)NCCO)cc1OC	14	-7	0	0	12	·	·
CCC(CNC(=O)c1c(C)nn(-c2ccccc2)c1Cl)c1ccccc1 (centres undefined)	-3	0	2	-2	-3	-4	·
CNC(=O)C(C)Sc1ccc(S(=O)(=O)N2CCOCC2)cn1 (centres undefined)	-15	0	0	-10	1	-6	·
CCOc1ccc(OCCNC(=O)c2oc3ccccc3c2COC)cc1	5	0	6	-4	-5	-5	·
O=C(CCCCCNc1nc(=S)[nH]c2ccccc12)NCc1ccccc1Cl	·	·	2	·	·	·	·
Cc1cc(N2CCCC2)ccc1NC(=O)COc1cccc(C(F)(F)F)c1	6	0	13	5	-10	·	·
C/C(=N\NC(=O)Cc1cc(=O)[nH][nH]1)c1cccc([N+](=O)[O-])c1	1	-1	-1	4	-6	-7	·

Screening data: PubChem BioAssay, several laboratories
